Experimental data: the EternaBench riboswitch data

Test system: MS2 coat protein
Assay: apparent Kd, MS2 coat protein; higher = weaker binding; RNA-MaP array; FMN 200 µM where present
Summary of the method: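 In 100 mM Tris-HCl pH 7.5, 80 mM KCl, 4 mM MgCl2, BSA, DTT, yeast tRNA and Tween-20, SNAP-549-labelled MS2 coat protein was titrated from 0.7 or 1.5 nM, doubling to 3 µM, over designs transcribed by stalled E. coli RNA polymerase on Illumina sequencing-chip clusters. This was done first without ligand, then with ligand held constant. After green signal was normalised to red-channel RNA signal and control-cluster median Fmax, the apparent Kd was taken as the median of filtered per-cluster binding-curve fits.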

[1] = designed as: ON switch for flavin mononucleotide, no ligand
[2] = ligand present: flavin mononucleotide, designed as: ON switch for flavin mononucleotide
[3] = designed as: OFF switch for flavin mononucleotide, no ligand
[4] = ligand present: flavin mononucleotide, designed as: OFF switch for flavin mononucleotide

| Sequence | apparent Kd [1] [nM] | apparent Kd [2] [nM] | apparent Kd [3] [nM] | apparent Kd [4] [nM] |
| --- | --- | --- | --- | --- |
| UAUGUGACACAGAAGGCCAGUCACAUGAGGAUCACCCAUGUAGUAAAGUGGAGGAUAUGUGUGCCUAGCAACUUACUAGCAAGA | 107 | 9.61 |  |  |
| UAUGUUGUUGUGAGGAUAUACUUAGUUUGACCGUAGUAGAAGGCACAUGAGGAUCACCCAUGUAGAUUUUUGGU |  |  | 9.54 | 15.8 |
| UAUGUUUUUGUGAGGAUAUACUUUGUUUGGUCGUAGUAGAAGGCACAUGAGGAUCACCCAUGUAGAUUUUUGGU |  |  | 22.8 | 40.4 |
| UAUUAGUAAGGAUAUCUCGUCAUGGAGGAAACUCCAUGACGAGAGAAGGUACAUGAGGAUCACCCAUGUCUAUU |  |  | 16.1 | 18.3 |
| UAUUAGUAAGGAUAUGAGACGUAGGACUUCGGUCCUACGUCUCAGAAGGUACAUGAGGAUCACCCAUGUUUAUU |  |  | 17.1 | 26.1 |
| UAUUAUCACGAAGGAUAUGCUGACAUGAGGAUCACCCAUGUAUGUAUAUUGAUCCAGCGUAUUUAGCAGAAGGUCGUGAGUAAA |  |  | 45.9 | 43 |
| UAUUUAAGAGGAUAUACAUGAGGAUCACCCAUGUGUGUCAAUACGCGUGAUUUUUCAUGUAGAAGGCUUGGGUA |  |  | 233 | 129 |
| UAUUUAUAAUAUUUUAACAUGAGGAUCACCCAUGUCGCUAGACAGGAUAUAUUUUAUUUUUUUAAGUAGAAGGGUCAUAGAUUU | 75.1 | 96.9 |  |  |
| UAUUUUUAUGUAAGGAUAUGGGUUUGGUUGCGGGCUUAGAAGGUACAUGAGGAUCACCCAUGUAUAAUGUGCGU |  |  | 29.6 | 30.5 |
| UCAACCAGCGCCGGUUAAACAUGAGGAUCACCCAUGUACUCCAGAAGGCCGCCCAAGAACGGAGUGGAGGAUAUGGAGGUUCUC | 46.8 | 38.7 |  |  |
| UCAACCGGCGCCGGUUGAACAUGAGGAUCACCCAUGUACUCCAGAAGGCCGCCCAAGAACGGAGUGGAGGAUAUGGAAGUUCUC | 47.2 | 30.1 |  |  |
| UCAAUAUAUCAGGAUAUGACUUUUUGUGUUAAGUCAGAAGGGAUAACAUGAGGAUCACCCAUGUGAUAUAGUGA |  |  | 52 | 58.9 |
| UCAAUUUUGCGAGGAUAUCGACCAUUCCUCUUUACAUGAGGAUCACCCAUGUACUUAUUCUACAACGAGAAGGCGCUCAUAGUU |  |  | 37.5 | 43 |
| UCACAGUGUCGUUAUCCGUAGCGAACAUGAGGAUCACCCAUGUAGGAUAUGUUAUUAAACUAAUAACAGAAGGACGUUGGUCGG |  |  | 36.7 | 220 |
| UCACGGGAUUGAGGAUAUAUAUAAAUUUAUACAAUAGAAGGCAAAUUUUUAGUUUUUUCACUUUACAUGAGGAUCACCCAUGUU |  |  | 26.2 | 24.2 |
| UCAUAACAUGAGGAUCACCCAUGUCAGGAUAUGAUACUAUGUACUUCGGUACAUAGUAUCAGAAGGGACAUGCU |  |  | 121 | 18.6 |
| UCAUAAUUGAUCCUAUUUACCAACAUGAGGAUCACCCAUGUGCAGGAUAUGCUAAAGAUAGAUAAGCAGAAGGGCAAAUACAUA |  |  | 162 | 756 |
| UCAUAUAUACAAGGAUAUCAAUUAUUUACACAUCCUACAUGAGGAUCACCCAUGUUUUAAUAUUUUGAGAAGGUGUAAUGUCGG | 24 | 30.7 |  |  |
| UCAUCAACGGGCGGGUCGGUUGGACAUGAGGAUCACCCAUGUAGAAGGACCGGUGGACUCCGGCGGUAGGAUAUACAUAUGGUG |  |  | 29.2 | 36.7 |
| UCAUGGUAGCAGGAUAUGCUUGUAAUUUUUUAUGCAGAAGGGCUUACAUGAGGAUCACCCAUGUGUUAGGUCUA |  |  | 43.4 | 66.2 |
| UCAUGUAUGUAGGAUAUCGAUGUCUUCGGACAUCGAGAAGGACGUACAUGAGGAUCACCCAUGUAACUUGCAUG |  |  | 17.9 | 16.6 |

| Sequence | apparent Kd [1] [nM] | apparent Kd [2] [nM] | apparent Kd [3] [nM] | apparent Kd [4] [nM] |
| --- | --- | --- | --- | --- |
| UCAUUAUAAAUCCAUCAUAACUACAUGAGGAUCACCCAUGUGCAGGAUAUCGAUUAUUUAACUAACGAGAAGGGCAUUUACAGA |  |  | 50.1 | 169 |
| UCAUUUAUUACAGGAUAUGUUAGUAUACAGUUGUUUGGUUAUUACAUAUUAACAGAAGGGUAGAACAUGAGGAUCACCCAUGUA | 95.7 | 52.3 |  |  |
| UCAUUUCAGUAAGGAUAUUAAAACAUGACGAUACAUGAGGAUCACCCAUGUUAAGAAGGUACUAAUACAUAUAAUGCAAUGUUC |  |  | 16 | 15 |
| UCAUUUCUGUAAGGAUAUAUAAACAUGACGAUACAUGAGGAUCACCCAUGUAUAGAAGGUACAAAUACAUAUAAUGCAAUGUUC |  |  | 16.9 | 12.9 |
| UCCAAACCGUAGAAGGGUGACAUGAGGAUCACCCAUGUGCAGCAGCCGUGAACGGCCAUGCUGCCACAGGAUAUACGGAGGAGU | 28.9 | 67.3 |  |  |
| UCCACUGCUGAGAAGGGAUACGGCUGGGUCGCAUCAGGAUAUCGAUACAGUGCAGCAUGAGGACAUGAGGAUCACCCAUGUGUG | 81 | 27 |  |  |
| UCCACUGCUGAGAAGGGAUACGUUUGGGUCGCAUCAGGAUAUCGAUACAGUGCAGCAUGAGGACAUGAGGAUCACCCAUGUGUG | 140 | 29.5 |  |  |
| UCCUACAUGGGAGGAUAUGGGAAGAUACAUGAGGAUCACCCAUGUUUAAGAAUGCCGAGAGGCAACUAGAAGGCCCAUGUAGGU | 876 | 54.4 |  |  |
| UCCUGGCGAGGAUAUACAAAGUUUUUCACGUUUUGUUUCGAACAUGAGGAUCACCCAUGUAGAAGGUGCUACUG |  |  | 62.6 | 52.8 |
| UCCUUACUGGUCAGGAUAUACAUUCGCUACUCCUUGUAGAAGGGACAUGAGGAUCACCCAUGUACUUUACAUUC |  |  | 17.4 | 18.9 |
| UCGAAGAAUGCAGGAUAUACAUGAGGAUCACCCAUGUCACGGUCGGCUUCUGUAGAAGGGCACUUACCCAGGUAAAUUGCUUGG |  |  | 5.39 | 5.81 |
| UCGACGAAAGUCGAACGAUGUAGCAGAAGGACAUGAGGAUCACCCAUGUCAGCUGUAACAGCCAUGUAGGAUAUGCUACAUCGU |  |  | 4.51 | 5.53 |
| UCGAUCGGAGGAUAUACUAAUACAACUACUGAAGUGUCAAAACAUGAGGAUCACCCAUGUAGAAGGCCGAUAUA |  |  | 21.8 | 24.3 |
| UCGCCAGGUACAGGAUAUGUGGAUCAGUUAAGUAACUUACUGAACAUGAGGAUCACCCAUGUAUCACAGAAGGGUGCCUCAAAA | 164 | 11.1 |  |  |
| UCGCUGCGAGGAUAUACGUUUGCGCGUUUUCGUUUGCGCGUACAUGAGGAUCACCCAUGUAGAAGGCGCGCGGC |  |  | 14.3 | 14.8 |
| UCGGCGCGAGGAUAUACGUUUGCUUUUUUUUGUCUUUGUGUACAUGAGGAUCACCCAUGUAGAAGGCGCGCCGC |  |  | 21.3 | 36.7 |
| UCGGCGCGAGGAUAUGCGGCUUGUGCUUCGGGCCCUCGCGUACAUGAGGAUCACCCAUGUAGAAGGCGCGCCGC |  |  | 120 | 91.7 |
| UCGUAUAUACAAGGAUAUCAAUUAUUGCUAAAUACAACAUGAGGAUCACCCAUGUAACUAUGGAGUGAGAAGGUGUAAUGACUU | 740 | 603 |  |  |
| UCGUGAAUAGAGGAUAUAUUAAUAUUUAAAACAAUAGAAGGCUAAACAUGAGGAUCACCCAUGUAAAUGGUUUU |  |  | 28.1 | 116 |
| UCGUGUUAUACAGGAUAUGUUUAGGUUUAUUCAUUCAGUUAUUAAUUUAUGACAGAAGGGUAUACAUGAGGAUCACCCAUGUCA |  |  | 761 | 306 |
| UCUAUGAAGAUUCGUCAAUACAGUUAGGAUAUGAGAGACAUGAGGAUCACCCAUGUGCAUGUUGAUUAGAAGGAACAAUUAUCU |  |  | 20.9 | 19.3 |
